Results taken from ChEMBL document CHEMBL2157941, “Synthesis and characterization of some new quinoline based derivatives endowed with broad spectrum antimicrobial potency” (2012).
Values after ≈ are worked out from the molar mass of the structure shown.

Assays:
Format in all cases: functional
Pseudomonas aeruginosa = test: Antibacterial activity against Pseudomonas aeruginosa MTCC 1688 after 24 hrs by serial broth dilution method; details: MTCC 1688, 24 h
Summary of the method: (§1)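 Read-out was the individual minimum inhibitory concentration for each bacterial or fungal strain.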

Candida albicans = test: Antifungal activity against Candida albicans MTCC 227 after 48 hrs by serial broth dilution method; details: MTCC 227, 48 h; summary of the method: as §1
Escherichia coli = test: Antibacterial activity against Escherichia coli MTCC 443 after 24 hrs by serial broth dilution method; details: MTCC 443, 24 h; summary of the method: as §1
Aspergillus clavatus = test: Antifungal activity against Aspergillus clavatus MTCC 1323 after 48 hrs by serial broth dilution method; details: MTCC 1323, 48 h; summary of the method: as §1
Aspergillus niger = test: Antifungal activity against Aspergillus niger MTCC 282 after 48 hrs by serial broth dilution method; details: MTCC 282, 48 h; summary of the method: as §1
Staphylococcus aureus = test: Antibacterial activity against Staphylococcus aureus MTCC 96 after 24 hrs by serial broth dilution method; details: MTCC 96, 24 h; summary of the method: as §1
Streptococcus pyogenes = test: Antibacterial activity against Streptococcus pyogenes MTCC 442 after 24 hrs by serial broth dilution method; details: MTCC 442, 24 h; summary of the method: as §1

Row | MIC (Pseudomonas aeruginosa) [µg/mL] | MIC (Candida albicans) [µg/mL] | MIC (Escherichia coli) [µg/mL] | MIC (Aspergillus clavatus) [µg/mL] | MIC (Aspergillus niger) [µg/mL] | MIC (Staphylococcus aureus) [µg/mL] | MIC (Streptococcus pyogenes) [µg/mL] | SMILES
1 | 500 (≈ 1050 µM) | 1000 (≈ 2090 µM) | 250 (≈ 523 µM) | 250 (≈ 523 µM) | 500 (≈ 1050 µM) | 500 (≈ 1050 µM) | 250 (≈ 523 µM) | O=C(CN1CCOCC1)Nc1nc(-c2ccccc2)cc(-c2cc3cc(F)ccc3nc2Cl)n1
2 | 500 (≈ 1010 µM) | 1000 (≈ 2020 µM) | 1000 (≈ 2020 µM) | 500 (≈ 1010 µM) | 250 (≈ 506 µM) | 500 (≈ 1010 µM) | 500 (≈ 1010 µM) | O=C(CN1CCOCC1)Nc1nc(-c2ccccc2O)cc(-c2cc3cc(F)ccc3nc2Cl)n1
3 | 1000 (≈ 2020 µM) | 500 (≈ 1010 µM) | 500 (≈ 1010 µM) | 1000 (≈ 2020 µM) | 500 (≈ 1010 µM) | 1000 (≈ 2020 µM) | 1000 (≈ 2020 µM) | O=C(CN1CCOCC1)Nc1nc(-c2ccc(O)cc2)cc(-c2cc3cc(F)ccc3nc2Cl)n1
4 | 250 (≈ 492 µM) | 1000 (≈ 1970 µM) | 500 (≈ 984 µM) | 500 (≈ 984 µM) | 250 (≈ 492 µM) | 500 (≈ 984 µM) | 250 (≈ 492 µM) | COc1ccc(-c2cc(-c3cc4cc(F)ccc4nc3Cl)nc(NC(=O)CN3CCOCC3)n2)cc1
5 | 100 (≈ 195 µM) | 500 (≈ 976 µM) | 50 (≈ 97.6 µM) | 100 (≈ 195 µM) | 100 (≈ 195 µM) | 100 (≈ 195 µM) | 100 (≈ 195 µM) | O=C(CN1CCOCC1)Nc1nc(-c2ccccc2Cl)cc(-c2cc3cc(F)ccc3nc2Cl)n1
6 | 50 (≈ 97.6 µM) | 250 (≈ 488 µM) | 100 (≈ 195 µM) | 100 (≈ 195 µM) | 100 (≈ 195 µM) | 250 (≈ 488 µM) | 100 (≈ 195 µM) | O=C(CN1CCOCC1)Nc1nc(-c2ccc(Cl)cc2)cc(-c2cc3cc(F)ccc3nc2Cl)n1
7 | 25 (≈ 50.4 µM) | 100 (≈ 202 µM) | 12.5 (≈ 25.2 µM) | 25 (≈ 50.4 µM) | 50 (≈ 101 µM) | 50 (≈ 101 µM) | 50 (≈ 101 µM) | O=C(CN1CCOCC1)Nc1nc(-c2ccccc2F)cc(-c2cc3cc(F)ccc3nc2Cl)n1
8 | 100 (≈ 202 µM) | 250 (≈ 504 µM) | 100 (≈ 202 µM) | 250 (≈ 504 µM) | 250 (≈ 504 µM) | 250 (≈ 504 µM) | 250 (≈ 504 µM) | O=C(CN1CCOCC1)Nc1nc(-c2cccc(F)c2)cc(-c2cc3cc(F)ccc3nc2Cl)n1
9 | 50 (≈ 101 µM) | 100 (≈ 202 µM) | 50 (≈ 101 µM) | 100 (≈ 202 µM) | 100 (≈ 202 µM) | 100 (≈ 202 µM) | 100 (≈ 202 µM) | O=C(CN1CCOCC1)Nc1nc(-c2ccc(F)cc2)cc(-c2cc3cc(F)ccc3nc2Cl)n1
10 | 100 (≈ 191 µM) | 100 (≈ 191 µM) | 100 (≈ 191 µM) | 100 (≈ 191 µM) | 50 (≈ 95.6 µM) | 50 (≈ 95.6 µM) | 50 (≈ 95.6 µM) | O=C(CN1CCOCC1)Nc1nc(-c2ccccc2[N+](=O)[O-])cc(-c2cc3cc(F)ccc3nc2Cl)n1
11 | 100 (≈ 191 µM) | 250 (≈ 478 µM) | 250 (≈ 478 µM) | 500 (≈ 956 µM) | 100 (≈ 191 µM) | 250 (≈ 478 µM) | 100 (≈ 191 µM) | O=C(CN1CCOCC1)Nc1nc(-c2cccc([N+](=O)[O-])c2)cc(-c2cc3cc(F)ccc3nc2Cl)n1
12 | 50 (≈ 95.6 µM) | 100 (≈ 191 µM) | 25 (≈ 47.8 µM) | 50 (≈ 95.6 µM) | 100 (≈ 191 µM) | 100 (≈ 191 µM) | 100 (≈ 191 µM) | O=C(CN1CCOCC1)Nc1nc(-c2ccc([N+](=O)[O-])cc2)cc(-c2cc3cc(F)ccc3nc2Cl)n1
13 | 500 (≈ 1130 µM) | 1000 (≈ 2270 µM) | 250 (≈ 567 µM) | 1000 (≈ 2270 µM) | 1000 (≈ 2270 µM) | 1000 (≈ 2270 µM) | 500 (≈ 1130 µM) | O=C1CSC(N2N=C(c3ccccc3O)CC2c2cc3cc(F)ccc3nc2Cl)=N1 (centres undefined)
14 | 250 (≈ 567 µM) | 1000 (≈ 2270 µM) | 500 (≈ 1130 µM) | 1000 (≈ 2270 µM) | 500 (≈ 1130 µM) | 500 (≈ 1130 µM) | 250 (≈ 567 µM) | O=C1CSC(N2N=C(c3ccc(O)cc3)CC2c2cc3cc(F)ccc3nc2Cl)=N1 (centres undefined)
15 | 1000 (≈ 2200 µM) | 1000 (≈ 2200 µM) | 1000 (≈ 2200 µM) | 500 (≈ 1100 µM) | 500 (≈ 1100 µM) | 500 (≈ 1100 µM) | 1000 (≈ 2200 µM) | COc1ccc(C2=NN(C3=NC(=O)CS3)C(c3cc4cc(F)ccc4nc3Cl)C2)cc1 (centres undefined)
16 | 100 (≈ 218 µM) | 500 (≈ 1090 µM) | 50 (≈ 109 µM) | 50 (≈ 109 µM) | 100 (≈ 218 µM) | 250 (≈ 544 µM) | 50 (≈ 109 µM) | O=C1CSC(N2N=C(c3ccccc3Cl)CC2c2cc3cc(F)ccc3nc2Cl)=N1 (centres undefined)
17 | 250 (≈ 544 µM) | 500 (≈ 1090 µM) | 500 (≈ 1090 µM) | 100 (≈ 218 µM) | 50 (≈ 109 µM) | 50 (≈ 109 µM) | 50 (≈ 109 µM) | O=C1CSC(N2N=C(c3ccc(Cl)cc3)CC2c2cc3cc(F)ccc3nc2Cl)=N1 (centres undefined)
18 | 50 (≈ 113 µM) | 250 (≈ 564 µM) | 25 (≈ 56.4 µM) | 500 (≈ 1130 µM) | 50 (≈ 113 µM) | 100 (≈ 226 µM) | 100 (≈ 226 µM) | O=C1CSC(N2N=C(c3ccccc3F)CC2c2cc3cc(F)ccc3nc2Cl)=N1 (centres undefined)
19 | 250 (≈ 564 µM) | 100 (≈ 226 µM) | 500 (≈ 1130 µM) | 500 (≈ 1130 µM) | 500 (≈ 1130 µM) | 500 (≈ 1130 µM) | 500 (≈ 1130 µM) | O=C1CSC(N2N=C(c3cccc(F)c3)CC2c2cc3cc(F)ccc3nc2Cl)=N1 (centres undefined)
20 | 50 (≈ 113 µM) | 1000 (≈ 2260 µM) | 50 (≈ 113 µM) | 100 (≈ 226 µM) | 250 (≈ 564 µM) | 100 (≈ 226 µM) | 25 (≈ 56.4 µM) | O=C1CSC(N2N=C(c3ccc(F)cc3)CC2c2cc3cc(F)ccc3nc2Cl)=N1 (centres undefined)
21 | 12.5 (≈ 26.6 µM) | 100 (≈ 213 µM) | 25 (≈ 53.2 µM) | 12.5 (≈ 26.6 µM) | 25 (≈ 53.2 µM) | 100 (≈ 213 µM) | 25 (≈ 53.2 µM) | O=C1CSC(N2N=C(c3ccccc3[N+](=O)[O-])CC2c2cc3cc(F)ccc3nc2Cl)=N1 (centres undefined)
22 | 500 (≈ 1060 µM) | 500 (≈ 1060 µM) | 250 (≈ 532 µM) | 50 (≈ 106 µM) | 100 (≈ 213 µM) | 1000 (≈ 2130 µM) | 500 (≈ 1060 µM) | O=C1CSC(N2N=C(c3cccc([N+](=O)[O-])c3)CC2c2cc3cc(F)ccc3nc2Cl)=N1 (centres undefined)
23 | 100 (≈ 213 µM) | 250 (≈ 532 µM) | 50 (≈ 106 µM) | 100 (≈ 213 µM) | 100 (≈ 213 µM) | 250 (≈ 532 µM) | 50 (≈ 106 µM) | O=C1CSC(N2N=C(c3ccc([N+](=O)[O-])cc3)CC2c2cc3cc(F)ccc3nc2Cl)=N1 (centres undefined)
24 | 250 (≈ 588 µM) | 1000 (≈ 2350 µM) | 500 (≈ 1180 µM) | 500 (≈ 1180 µM) | 1000 (≈ 2350 µM) | 500 (≈ 1180 µM) | 1000 (≈ 2350 µM) | O=C1CSC(N2N=C(c3ccccc3)CC2c2cc3cc(F)ccc3nc2Cl)=N1 (centres undefined)
25 | – | 500 (≈ 1420 µM) | – | 100 (≈ 283 µM) | 100 (≈ 283 µM) | – | – | COC1=CC(=O)C[C@@H](C)[C@]12Oc1c(Cl)c(OC)cc(OC)c1C2=O [GRISEOFULVIN]

Row | SMILES | MIC (Pseudomonas aeruginosa) [µg/mL] | MIC (Candida albicans) [µg/mL] | MIC (Escherichia coli) [µg/mL] | MIC (Aspergillus clavatus) [µg/mL] | MIC (Aspergillus niger) [µg/mL] | MIC (Staphylococcus aureus) [µg/mL] | MIC (Streptococcus pyogenes) [µg/mL]
26 | O=C(O)c1cn(C2CC2)c2cc(N3CCNCC3)c(F)cc2c1=O [CIPROFLOXACIN] | – | – | 25 (≈ 75.4 µM) | – | – | 50 (≈ 151 µM) | 50 (≈ 151 µM)
